Source: ChEMBL document CHEMBL1139327, “Synthesis and biological properties of Pachastrissamine (jaspine B) and diastereoisomeric jaspines” (2009)
Active and inactive are the calls of the source. No cut-off for these calls is given here.

Columns and labels:
[1] = tested on: A549; assay: Cytotoxicity against human A549 cells after 24 hrs by MTT assay; assay type: functional; settings: A549, 24 h, read-out: LD50 (the source's name)
Summary of the method: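 Human alveolar epithelial A549 cells (ATCC) grown in HAM F12 with glutamine plus 10% FBS at 37 °C, 5% CO2. Seeded at 10^5 cells/well; after 24 h, medium renewed and compounds (ethanol stocks; vehicle control 0.1% ethanol) added to final 0.02–400 µM for 24 h. Viable cells by MTT; LD50 from concentration–response; means of three independent experiments with triplicates.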

[2] = tested on: A549; assay: Cytotoxicity against human A549 cells after 24 hrs by MTT assay in presence of 3-methyladenine; assay type: functional
Summary of the method: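 A549 (HAM F12/glutamine, 10% FBS, 37 °C, 5% CO2) pretreated 2 weeks with 10 mM 3-MA in flask, medium changed every 2 days. Then 10^5 cells/well seeded in medium with 3-MA plus compounds at 0.02–400 μM final (ethanol vehicle, 0.1%), 24 h. Viability by MTT, LD50 derived. Means SD, three independent experiments, triplicates.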

[3] = tested on: A549; assay: Cytotoxicity against human A549 cells assessed as PI positive cells after 24 hrs by flow cytometry; assay type: functional, cell-based
Summary of the method: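 A549 cells exposed 24 h to a range of compound concentrations, harvested by brief trypsinization, double-stained with Alexa Fluor 488 annexin V and propidium iodide, analysed by flow cytometry; percentage of cells positive for annexin V, PI or both scored against untreated control.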

[4] = tested on: A549; assay: Induction of 3-methyladenine-inhibited autophagy in human A549 cells assessed as increase in ceramide levels
[5] = tested on: A549; assay: Cytotoxicity against human A549 cells after 24 hrs by MTT assay in absence of 3-methyladenine; assay type: functional
Summary of the method: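 A549 (ATCC) grown in HAM F12 with glutamine + 10% FBS, 37 °C, 5% CO2. Seeded 10^5 cells/well, medium renewed after 24 h, then exposed 24 h to 0.02–400 μM final (ethanol stock; 0.1% ethanol vehicle control). Viable cells by MTT; LD50 taken from curves. Means SD, three independent experiments in triplicate.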

| Structure (SMILES) | CC50 [1] | Activity [2] | Activity [3] | Activity [4] | Activity [5] |
| --- | --- | --- | --- | --- | --- |
| CCCCCCCCCCCCCC[C@H]1OC[C@H](N)[C@H]1O | 2500 nM | inactive | Dose-dependent effect | – | – |
| CCCCCCCCCCCCCC[C@@H]1OC[C@H](N)[C@@H]1O [PACHASTRISSAMINE] | 130 nM | inactive | Dose-dependent effect | Dose-dependent effect | – |
| CCCCCCCCCCCCCC[C@H](O)[C@@H](O)[C@@H](N)CO | – | 29.4 µM | – | – | 28.2 µM |
| CCCCCCCCCCCCCC[C@@H]1OC[C@H](N)[C@H]1O | 1500 nM | inactive | Dose-dependent effect | – | – |
| CCCCCCCCCCCCCC[C@H]1OC[C@H](N)[C@@H]1O [2-EPI JASPINE B] | 1250 nM | inactive | Dose-dependent effect | – | – |
